Assay results pooled from the literature.
Compare with care: the assays were run in different laboratories.
FLT3 ITD: Receptor-type tyrosine-protein kinase FLT3 (FLT3, Homo sapiens, UniProt P36888, ITD)
HTR2B: 5-hydroxytryptamine receptor 2B (HTR2B, Homo sapiens, UniProt P41595)
PLCD1: 1-phosphatidylinositol 4,5-bisphosphate phosphodiesterase delta-1 (PLCD1, Homo sapiens, UniProt P51178)
CSNK1D: Casein kinase I isoform delta (CSNK1D, Homo sapiens, UniProt P48730)
FLT3 D835Y: Receptor-type tyrosine-protein kinase FLT3 (FLT3, Homo sapiens, UniProt P36888, D835Y)

Cc1n[nH]c2ccc3nc(-c4ccc(C(=O)N(C)CCN(C)C)cc4)c4c(c3c12)CCC(F)(F)C4  IC50 (FLT3 ITD; enzyme activity; inhibitor): > 1 µM
COc1cc2c3c(c1OC)-c1c(OC)ccc(O)c1CC3N(C)CC2 (stereo not drawn)  Ki (HTR2B; ligand displacement; radioligand): 1.42 µM
CCOc1ccc(C(=O)CC(SCc2cccc(Br)c2)C(=O)O)cc1 (stereo not drawn)  Ki (PLCD1; ligand displacement; FP): 630 µM
CNc1cncc(Cl)n1  Kd (CSNK1D; binding; SPR): > 50 µM
CCOc1ccc(C(=O)CC(SCc2ccc(Cl)cc2)C(=O)O)cc1OCC (stereo not drawn)  Ki (PLCD1; ligand displacement; FP): > 1000 µM
CN(C)CCNC(=O)c1ccc(-c2nc3ccc4[nH]ncc4c3c3c2CCCC3)cc1  IC50 (Receptor-type tyrosine-protein kinase FLT3 (FLT3, Homo sapiens, UniProt P36888, F691L); enzyme activity; inhibitor): 0.157 µM
Brc1ccc2nccnc2c1  Kd (CSNK1D; binding; SPR): > 50 µM
COc1cc2c3c(c1OC)-c1c(OC)ccc(Br)c1CC3N(C)CC2 (stereo not drawn)  Ki (5-hydroxytryptamine receptor 2C (HTR2C, Homo sapiens, UniProt P28335); cell-free assay; radioligand): 2.2 µM
Cc1n[nH]c2ccc3nc(-c4ccc(C(=O)NCCN(C)C)cn4)c4c(c3c12)CCCCC4  IC50 (FLT3 ITD; enzyme activity; inhibitor): 0.419 µM
CCOc1ccc(C(=O)CC(SCc2ccccc2Br)C(=O)O)cc1 (stereo not drawn)  Ki (PLCD1; ligand displacement; FP): > 1000 µM
Brc1cnc2nccnc2c1  Kd (CSNK1D; binding; SPR): > 50 µM
CCCNC(=O)c1ccc2c3c1C(CC(F)(F)F)CN3CCNC2 (racemic)  Ki (HTR2B; ligand displacement; radioligand; cell membranes): 2.25 µM
CN(C)C(=O)c1cc2cnc(Nc3ccc(C(=O)NCCCCCCOc4cccc5c4C(=O)N(C4CCC(=O)NC4=O)C5=O)cc3)nc2n1C1CCCC1 (stereo not drawn)  Kd (Ephrin type-B receptor 6 (EPHB6, Homo sapiens, UniProt O15197); binding; competition with immobilised ligand): < 0.2 µM
COCc1n[nH]c(N)c1-c1ccc(Cl)cc1  Kd (CSNK1D; binding; SPR): > 50 µM
CCOc1cccc(C(=O)CC(SCc2cccc(Br)c2)C(=O)O)c1 (stereo not drawn)  Ki (PLCD1; ligand displacement; FP): 605 µM
O=C(NC1CCCCC1)C(=O)c1c[nH]c2ccccc12  Kd (CSNK1D; binding; SPR): 5.7 µM
COCCNC(=O)c1ccc(-c2nc3ccc4[nH]ncc4c3c3c2CCCC3)cc1  IC50 (FLT3 ITD; enzyme activity; inhibitor): 0.664 µM
CSCC[C@H](NC(C)=O)C(=O)N[C@@H](CC(=O)O)C(=O)N[C@@H](Cc1ccccc1)C(N)=O  EC50 (Gastrin/cholecystokinin type B receptor (CCKBR, Homo sapiens, UniProt P32239); β-arrestin recruitment; agonist): 18.7 µM
CN(C)CCNC(=O)c1ccc(-c2nc3ccc4[nH]ncc4c3c3c2CCCCC3)c(F)c1  IC50 (FLT3 D835Y; enzyme activity; inhibitor): 0.007 µM
COc1cc(C(C)=O)c(F)cc1O  Kd (CSNK1D; binding; SPR): > 50 µM
COc1cc2c3c(c1OC)-c1c(OC)ccc(N4CCOCC4)c1CC3N(C)CC2 (stereo not drawn)  Ki (HTR2B; ligand displacement; radioligand): 0.773 µM
CCOc1ccc(C(=O)CC(SCc2ccccc2)C(=O)O)cc1 (stereo not drawn)  Ki (PLCD1; ligand displacement; FP): > 1000 µM
c1ccc(-c2oc3ncnc(NCCCN4CCOCC4)c3c2-c2ccccc2)cc1  Kd (CSNK1D; binding; SPR): > 50 µM
CN(C)CCN(C)C(=O)c1ccc(-c2nc3ccc4[nH]ncc4c3c3c2CCCCC3)cn1  IC50 (FLT3 ITD; enzyme activity; inhibitor): > 1 µM
COc1ccc(C(=O)CC(SCc2ccc(Cl)cc2)C(=O)O)cc1 (stereo not drawn)  Ki (PLCD1; ligand displacement; FP): > 1000 µM
Oc1ccc(C2CNCCN2)cc1 (stereo not drawn)  Kd (CSNK1D; binding; SPR): > 50 µM
CN(C)CCN(C)C(=O)c1ccc(-c2nc3ccc4[nH]ncc4c3c3c2CCCCC3)cc1  IC50 (FLT3 ITD; enzyme activity; inhibitor): > 1 µM
CCOc1ccc(C(=O)CC(SCc2ccc(F)cc2)C(=O)O)cc1 (stereo not drawn)  Ki (PLCD1; ligand displacement; FP): > 1000 µM
Cc1n[nH]c2ccc3nc(-c4ccc(C(=O)NCCN(C)C)cc4F)c4c(c3c12)CCCC4  IC50 (FLT3 D835Y; enzyme activity; inhibitor): 0.005 µM
COc1cccc(C(=O)CC(SCc2ccc(Cl)cc2)C(=O)O)c1 (stereo not drawn)  Ki (PLCD1; ligand displacement; FP): > 1000 µM
